Data: ChEMBL document CHEMBL1687827, “Profiling the Aspergillus fumigatus proteome in response to caspofungin” (2011)
Activity calls are given as the source filed them. The calls are words filed in the database; no cut-off is given here.

Assays:
Aspergillus fumigatus [1] = experiment: Induction of change in 37S ribosomal protein S24 protein level in iTRAQ-118 labelled cell wall fraction of drug-resistant Aspergillus fumigatus EMFR-S678P at 0.12 ug/ml after 24 hrs in YPD medium by MS (MS/MS) analysis relative to control; type: functional, organism-based
Summary of the method: (§1)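 Conidia at 1 × 10⁵/ml were grown at 37°C, shaking at 225 rpm, in YPD with or without 0.12 μg/ml caspofungin for 24 or 48 h. The culture filtrate was kept as the secreted fraction. Mycelia were lysed by French press in HEPES/glycerol/EDTA/PMSF/DTT buffer, and the 5,000 × g pellet was washed to give CW/PM. Proteins were reduced, alkylated and trypsin-digested at 37°C overnight, then iTRAQ-labelled and run by 2D LC-MS/MS. Ratios are the median of unique-peptide ratios, median-normalized, versus the no-drug control.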

Aspergillus fumigatus [2] = experiment: Induction of change in mitochondrial hypoxia responsive domain protein level in iTRAQ-118 labelled cell wall fraction of drug-resistant Aspergillus fumigatus EMFR-S678P at 0.12 ug/ml after 48 hrs in YPD medium by MS (MS/MS) analysis relative to control; type: functional; summary of the method: as §1
Aspergillus fumigatus [3] = experiment: Induction of change in outer mitochondrial membrane protein porin protein level in iTRAQ-116 labelled secreted fraction of drug-susceptible Aspergillus fumigatus KU80 delta-akuB at 0.12 ug/ml after 48 hrs in YPD medium by MS (MS/MS) analysis relative to control; type: functional
Summary of the method: (§2)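 Conidia (1 × 10⁵/ml) grown in YPD, 37°C, 225 rpm, ± 0.12 μg/ml caspofungin; filtrate taken as secreted fraction, French-press lysate 5,000 × g pellet as cell wall/plasma membrane. Trypsin digests 8-plex iTRAQ-labelled (drug-free channels as references), pooled, 2D-chromatography, MS/MS. Median-normalized; protein ratio = median of unique-peptide ratios, log2 normalized.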

Aspergillus fumigatus [4] = experiment: Induction of change in hypothetical gene locus AFUA_4G11270 expression in drug-susceptible Aspergillus fumigatus KU80 delta-akuB at 0.12 ug/ml after 48 hrs in YPD medium by microarray analysis relative to control; type: functional
Summary of the method: (§3)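 Mycelia grown in YPD ± 0.12 μg/ml caspofungin (1 × 10⁵ conidia/ml, 37°C, shaking) and harvested at 24 or 48 h. Total RNA extracted, DNase-treated and quality-checked; 2 μg labelled per TIGR SOP M007 and hybridized to whole-genome arrays. Three independent experiments with dye flip (6 replicates); drug vs untreated fold change.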

Aspergillus fumigatus [5] = experiment: Induction of change in 60S ribosomal protein L7 protein level in iTRAQ114 labelled cell wall fraction of drug-susceptible Aspergillus fumigatus KU80 delta-akuB at 0.12 ug/ml after 24 hrs in YPD medium by MS (MS/MS) analysis relative to control; type: functional
Summary of the method: (§4)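 Conidia at 1 × 10⁵/ml grown shaking at 37°C in YPD with or without 0.12 μg/ml caspofungin; mycelia filtered at 24 or 48 h. Secreted fraction taken from the filtrate; cell wall/plasma membrane pellet recovered after French-press lysis and a 5,000 × g spin. Proteins trypsin-digested and iTRAQ-labelled, drug vs no-drug channels at each time, then 2D LC-MS/MS. Protein ratio is the median of ratios from uniquely assigned peptides after median normalization.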

Aspergillus fumigatus [6] = experiment: Induction of change in plasma membrane H -ATPase protein level in iTRAQ-116 labelled secreted fraction of drug-susceptible Aspergillus fumigatus KU80 delta-akuB at 0.12 ug/ml after 48 hrs in YPD medium by MS (MS/MS) analysis relative to control; type: functional; summary of the method: as §2
Aspergillus fumigatus [7] = experiment: Induction of change in cytochrome c protein level in iTRAQ114 labelled secreted fraction of drug-susceptible Aspergillus fumigatus KU80 delta-akuB at 0.12 ug/ml after 24 hrs in YPD medium by MS (MS/MS) analysis relative to control; type: functional; summary of the method: as §4
Aspergillus fumigatus [8] = experiment: Induction of change in 60s ribosomal protein L24, putative protein level in iTRAQ114 labelled cell wall fraction of drug-susceptible Aspergillus fumigatus KU80 delta-akuB at 0.12 ug/ml after 24 hrs in YPD medium by MS (MS/MS) analysis relative to control; type: functional; summary of the method: as §4
Aspergillus fumigatus [9] = experiment: Induction of change in pyruvate decarboxylase PdcA, putative protein level in iTRAQ-118 labelled cell wall fraction of drug-resistant Aspergillus fumigatus EMFR-S678P at 0.12 ug/ml after 24 hrs in YPD medium by MS (MS/MS) analysis relative to control; type: functional, organism-based; summary of the method: as §1
Aspergillus fumigatus [10] = experiment: Induction of change in transcriptional repressor TupA/RocA, putative protein level in iTRAQ-118 labelled cell wall fraction of drug-resistant Aspergillus fumigatus EMFR-S678P at 0.12 ug/ml after 24 hrs in YPD medium by MS (MS/MS) analysis relative to control; type: functional; summary of the method: as §1
Aspergillus fumigatus [11] = experiment: Induction of change in 14-alpha sterol demethylase Cyp51A protein level in iTRAQ-118 labelled cell wall fraction of drug-resistant Aspergillus fumigatus EMFR-S678P at 0.12 ug/ml after 48 hrs in YPD medium by MS (MS/MS) analysis relative to control; type: functional; summary of the method: as §1
Aspergillus fumigatus [12] = experiment: Induction of change in cytochrome b5, putative protein level in iTRAQ114 labelled secreted fraction of drug-resistant Aspergillus fumigatus EMFR-S678P at 0.12 ug/ml after 24 hrs in YPD medium by MS (MS/MS) analysis relative to control; type: functional; summary of the method: as §1
Aspergillus fumigatus [13] = experiment: Induction of change in conserved hypothetical gene locus AFUA_5G03010 expression in drug-susceptible Aspergillus fumigatus KU80 delta-akuB at 0.12 ug/ml after 24 hrs in YPD medium by microarray analysis relative to control; type: functional; summary of the method: as §3

CC[C@H](C)C[C@H](C)CCCCCCCCC(=O)N[C@H]1C[C@@H](O)[C@@H](NCCN)NC(=O)[C@@H]2[C@@H](O)CCN2C(=O)[C@H]([C@H](O)CCN)NC(=O)[C@H]([C@H](O)[C@@H](O)c2ccc(O)cc2)NC(=O)[C@@H]2C[C@@H](O)CN2C(=O)[C@H]([C@@H](C)O)NC1=O [CASPOFUNGIN]
Activity (Aspergillus fumigatus [1]): inactive | fold change (FC) (Aspergillus fumigatus [2]): 1.07 | fold change (FC) (Aspergillus fumigatus [3]): -1.2 | fold change (FC) (Aspergillus fumigatus [4]): 3.7 | fold change (FC) (Aspergillus fumigatus [5]): 2 | fold change (FC) (Aspergillus fumigatus [6]): -1.7 | fold change (FC) (Aspergillus fumigatus [7]): -2.6 | fold change (FC) (Aspergillus fumigatus [8]): 1.5 | Activity (Aspergillus fumigatus [9]): inactive | fold change (FC) (Aspergillus fumigatus [10]): 1.32 | fold change (FC) (Aspergillus fumigatus [11]): 1.07 | fold change (FC) (Aspergillus fumigatus [12]): -1.32 | fold change (FC) (Aspergillus fumigatus [13]): 5.6
